Compound activity deposited in PubChem by several laboratories.
The list is not random: actives were taken first. Their share in the collection is about 3.8%.
MrgX1 PAM: positive allosteric modulators of MrgX1, primary screen, HEK293 cells, Fluo-4 calcium flux. AID 588675, 2011. FDSS; active compounds read high. 310,000 tested, 0.63% active. B-score at 10 µM. Mas-related G-protein coupled receptor member X1 (Homo sapiens), Q96LB2;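 active = plate-corrected calcium response at least 3 library SD above typical, normal starting fluorescence, not activating the receptor alone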;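 note: compound read alongside a low EC10 to EC30 dose of BAM8-22 agonist; peak minus trough fluorescence over baseline measured at the second addition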
Target sequence (Q96LB2 whole entry, looked up): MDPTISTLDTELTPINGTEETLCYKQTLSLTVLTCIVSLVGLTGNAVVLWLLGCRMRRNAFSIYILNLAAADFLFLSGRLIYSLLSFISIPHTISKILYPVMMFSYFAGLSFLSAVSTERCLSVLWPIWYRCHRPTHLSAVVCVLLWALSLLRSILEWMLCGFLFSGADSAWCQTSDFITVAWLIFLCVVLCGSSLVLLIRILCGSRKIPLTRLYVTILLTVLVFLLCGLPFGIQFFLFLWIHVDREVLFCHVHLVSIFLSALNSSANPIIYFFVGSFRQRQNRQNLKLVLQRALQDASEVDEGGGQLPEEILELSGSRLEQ
RGS4 act: RGS4 potentiators or activators, primary screen, cell-based, HEK293 M3R inducible RGS4, calcium flux. carbachol calcium flux Fluo4; active compounds read low. B-score at 10 µM. 310,000 tested, 0.92% active. AID 463111, 2010;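 active = B-score of the integrated calcium signal more than 4 SD below the library mean, with starting fluorescence not abnormally high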;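 note: negative B-score means reduced calcium response which marks RGS4 activation or potentiation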
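System: HEK293 FlpIn-TREx cells, stable M3R, doxycycline-inducible RGS4. Timing: overnight RGS4 induction, 30 min dye load 37 °C, 20 min compound RT. Also added: carbachol, ECmax concentration. Measured by: Fluo4 fluorescence kinetic imaging of calcium. Evaluation: integrated calcium ratio converted to B score.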
Lipid droplet: inhibitors of hepatocyte lipid droplet formation, primary screen, imaging, high-throughput imaging, BODIPY stain; AML12 mouse hepatocytes, oleate lipid droplets; inhibition, % at 6.5 µM; 240,000 tested, 0.4% active; AID 1656, 2009;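 active = lipid droplet intensity inhibited by at least 50%, with more than 500 cells counted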
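Assay system: AML12 hepatocytes (mouse); Probe or stimulus: oleic acid at 100 µM to induce lipid droplet formation; Dosing: compound at 6.5 µM only; Schedule: compound with oleate, overnight; Detection: fluorescence imaging, 20x objective, two fields per well; Measure: % inhibition of lipid droplet signal.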
RGS4 inh: RGS4 inhibitors, primary screen, cell-based, HEK293 M3R inducible RGS4, calcium flux; Regulator of G-protein signaling 4 (Homo sapiens), P49798; Fluo-4 calcium flux; active compounds read high; triggered by carbachol at its EC20; B-score at 10 µM; 310,000 tested, 0.45% active; AID 463165, 2010;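 active = B-score, a plate-corrected calcium signal, over three deviations above library mean, with baseline fluorescence within five deviations of library mean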;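 note: RGS4 expression induced by doxycycline in cells with stable M3 receptor; B-score is computed from the integrated fluorescence ratio over baseline after carbachol; higher B-score means a larger calcium signal and so more RGS4 inhibition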
Target sequence (P49798 whole entry, looked up): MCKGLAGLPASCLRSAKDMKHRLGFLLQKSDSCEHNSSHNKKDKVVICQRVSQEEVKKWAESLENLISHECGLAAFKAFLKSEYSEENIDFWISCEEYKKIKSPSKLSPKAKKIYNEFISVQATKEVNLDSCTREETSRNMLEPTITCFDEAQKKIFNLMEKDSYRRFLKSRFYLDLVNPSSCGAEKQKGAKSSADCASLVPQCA
MrgX1 agonist: agonists of human MrgX1 receptor, primary screen, HEK293 cells, Fluo-4 calcium flux. Mas-related G-protein coupled receptor member X1 (Homo sapiens), Q96LB2. Fluo-4 calcium fluorescence, agonist mode; active compounds read high. B-score at 10 µM. 310,000 tested, 0.44% active;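 active = calcium response B-score plate-corrected fluorescence ratio at least 3 library SD, with starting fluorescence B-score inside 5 SD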
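Test system: HEK293 cells stably expressing human MrgX1 receptor; Input: fifteen thousand cells per well; Dosing: compound delivered in addition one of three; Schedule: overnight seeding, then 1 h dark dye loading; Technique: Fluo-4 NW calcium fluorescence; Measure: B-scored fluorescence response ratio; Controls: positive and negative controls per plate.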
MrgX1 antag: antagonists of human MrgX1 receptor, primary screen, HEK293 cells, Fluo-4 calcium flux | Mas-related G-protein coupled receptor member X1 (Homo sapiens), Q96LB2 | BAM8-22 antagonism; active compounds read low | B-score at 10 µM | 310,000 tested, 1.3% active;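 active = calcium-response B-score plate-corrected more than 3 library SD below zero, starting fluorescence within 5 deviations, no agonist response on first addition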;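 note: peak minus trough fluorescence over baseline after final BAM8-22 challenge near maximal dose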
MrgX1 ant reconf: MrgX1 receptor antagonists, duplicate retest, confirmation, HEK293 cells, Fluo-4 calcium flux; shares compounds with MrgX1 antag; BAM8-22 calcium flux; active compounds read low; remaining BAM8-22 calcium response % of control (active compounds read low), % at 10 µM; 2,300 tested, 19% active;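 active = remaining agonist calcium response no higher than 100% minus 3 SD of agonist-only control wells, with starting fluorescence near control levels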;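 note: agonist BAM8-22 given at a near maximal EC90 to ECmax level; peak minus minimum fluorescence divided by baseline after agonist addition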
HEK293 Ca flux: nonspecific calcium signal in parental HEK293, confirmation, counter-screen for MrgX1 antagonist project, parental HEK293 cells, Fluo-4 calcium flux; shares compounds with MrgX1 antag; AID 624111, 2012; 4,000 tested, 2% active; Fluo-4 calcium fluorescence, FDSS; fluorescence ratio F(max-min)/F0 at 10 µM;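 active = duplicate-averaged calcium fluorescence ratio at least three times the standard deviation of buffer wells, a nonspecific response in parental cells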
HEK293 Ca counter: calcium response in parental HEK293 cells, primary screen, counter-screen for MrgX1 allosteric activator project, cell-based, Fluo-4 calcium flux, duplicate | shares compounds with MrgX1 antag | Fluo-4 fluorescence ratio; active compounds read high | fluorescence ratio F(max-min)/F0 at 10 µM | 4,000 tested, 0.4% active;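 active = calcium fluorescence ratio, averaged over duplicates, at least 3 SD of the buffer-well ratio, meaning a nonspecific response in receptor-free cells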;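 note: untransfected parental HEK293 lacking MrgX1 used as counterscreen for MrgX1 allosteric activators; fluorescence change taken during the second addition on a kinetic imager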
HEK293 Ca cntr2: calcium response in parental HEK293 cells, primary screen, counter-screen for MrgX1 agonist project, cell-based, Fluo-4 calcium flux, duplicate, agonist mode | AID 624115, 2012 | shares compounds with MrgX1 antag | Fluo-4 calcium fluorescence (FDSS); active compounds read high | fluorescence ratio F(max-min)/F0 at 10 µM | 4,000 tested, 8.7% active;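 active = calcium fluorescence ratio at least three times the spread of buffer wells, meaning a non-specific response in parental cells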
Large screens that a line does not name were inactive (follow-up assays come after a bar, where shown).

COCCn1c(C)cc(C(=O)CSc2ncn[nH]2)c1C	MrgX1 antag -5.1 | MrgX1 ant reconf inactive | HEK293 Ca flux inactive | HEK293 Ca counter inactive | HEK293 Ca cntr2 inactive
O=C1CCCC2=C1Sc1ccccc1N2	MrgX1 antag -4.8 | MrgX1 ant reconf inactive | HEK293 Ca flux inactive | HEK293 Ca counter inactive | HEK293 Ca cntr2 inactive
CCN(CC(=O)Nc1c(F)cccc1F)C(=O)C1CCN(c2ncnc3sc(C)c(C)c23)CC1	MrgX1 antag -8.2 (no result: Lipid droplet) | MrgX1 ant reconf inactive | HEK293 Ca flux inactive | HEK293 Ca counter inactive | HEK293 Ca cntr2 inactive
CC(Sc1ncnc2sc(-c3ccccc3)cc12)C(=O)NCC1CCCO1 (stereo not drawn)	none (no result: Lipid droplet)
Cc1ccc(OCC(=O)O/N=C(\N)c2ccncc2)c(C)c1	none (no result: Lipid droplet)
COc1ccc(/C=C(\C#N)C(=O)c2cccn2C)cc1	none (no result: Lipid droplet)
CC(C)[C@H](NC(N)=O)C(=O)Nc1cccc(S(=O)(=O)N2CCOCC2)c1	none
COc1ccc(OCC(=O)N/N=C(\C)CC(=O)Nc2cccc([N+](=O)[O-])c2)cc1	MrgX1 antag -11 | MrgX1 ant reconf inactive | HEK293 Ca flux inactive | HEK293 Ca counter inactive | HEK293 Ca cntr2 inactive
COc1ccccc1C(=O)COC(=O)c1cc([N+](=O)[O-])ccc1N1CCOCC1	none (no result: Lipid droplet)
Cc1n[nH]c(C)c1CCc1nc2c3ccccc3nc(SCC(=O)Nc3ccccc3F)n2n1	MrgX1 antag -7 | MrgX1 ant reconf inactive | HEK293 Ca flux inactive | HEK293 Ca counter inactive | HEK293 Ca cntr2 inactive
Cc1nc2cc(-c3cccs3)[nH]n2c(=O)c1C	MrgX1 antag -5.2 (no result: Lipid droplet) | MrgX1 ant reconf inactive | HEK293 Ca flux inactive | HEK293 Ca counter inactive | HEK293 Ca cntr2 inactive
Cc1ccc(Nc2c([N+](=O)[O-])c(=O)n(C)c3ccccc23)cc1C	none
Cc1nc2n(n1)C(c1ccccc1)C1=C(CC(c3ccco3)CC1=O)N2 (stereo not drawn)	MrgX1 antag -7.9 | MrgX1 ant reconf inactive | HEK293 Ca flux inactive | HEK293 Ca counter inactive | HEK293 Ca cntr2 inactive
CCOC(=O)Cn1cc(C(=O)C(C)(C)C)c2ccccc21	MrgX1 antag -4.88 | MrgX1 ant reconf inactive | HEK293 Ca flux inactive | HEK293 Ca counter inactive | HEK293 Ca cntr2 inactive
O=C(N1CCOCC1)N1CCN(C(c2ccccc2)c2ccccc2)CC1	none (no result: Lipid droplet)
CC(C)CC(=O)Nc1c2c(nn1-c1ccc(F)cc1)CSC2	MrgX1 antag -7.7 | MrgX1 ant reconf inactive | HEK293 Ca flux inactive | HEK293 Ca counter inactive | HEK293 Ca cntr2 inactive
Cc1onc(-c2c(F)cccc2Cl)c1C(=O)Nc1nnc(C(F)(F)F)s1	MrgX1 antag -5.1 | MrgX1 ant reconf 85% | HEK293 Ca flux inactive | HEK293 Ca counter inactive | HEK293 Ca cntr2 inactive
COc1ccc(/C=C/C(=O)Nc2ccc(OC)cc2[N+](=O)[O-])cc1	none
CCOC(=O)C1CCN(C(=O)c2cc3cc(C)ccc3[nH]2)CC1	none
